H69AR inhibit: blocks growth of human H69AR lung tumor cells. viability, % at 10 µM. hit rate 6% among 85,000. H69AR lung tumor viability, ATP luminescence, 72 h; active compounds read low;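 active = viability at or below 40%; inactive = viability above 40%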;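 also: multidrug resistant small cell line overexpressing MRP-1 efflux transporter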
HUVEC prolif 384: human endothelial cell proliferation inhibition. HUVEC proliferation, CellTiter-Glo luminescence, 72 h; active compounds read low. viability, % at 10 µM (by protocol). hit rate 1.1% among 86,000;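 active = viability at or below 30%; inactive = viability above 30%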
Fibroblast inh: blocks proliferation of human lung fibroblasts | LL 47 human lung fibroblast viability, ATP luminescence; active compounds read low | viability, % at 10 µM | hit rate 1.1% among 85,000;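 active = viability at or below 50% in the single dose screen; inactive = viability above 50%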;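 also: compound exposure lasted 72 h before the ATP readout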
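Test system: LL 47 human lung fibroblasts / Incubation: 72 h compound exposure at 37 °C after overnight plating / Technique: luminescent ATP detection, CellTiter-Glo / Compound dosing: 0.1% DMSO in all compound wells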
PTEN del growth: suppresses growth of cells with PTEN deletion; HCT116 PTEN-null viability, CellTiter-Glo, 60 h; active compounds read low; viability, % at 10 µM; hit rate 1.2% among 140,000; AID 827;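 active = viability at or below a set limit, 4 SD under the median of all tested compounds, cut at about 3.7% in these data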;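 also: PTEN knockout HCT116 line with beta catenin targeted HCT116 as companion control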
HCT116 bCat-KO: beta-catenin-lacking colon tumor cell growth suppression. AID 818. HCT116 beta-catenin knockout viability, CellTiter-Glo, 60 h; active compounds read low. viability, % at 10 µM. hit rate 1.5% among 140,000;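 active = viability at or under a set limit, the compound median less 4 SD, cut at about 6% in these data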
Calb biofilm kill: kills Candida albicans biofilms; C. albicans biofilm + clotrimazole, Alamar Blue; inhibition, % at 6 µM; hit rate 0.14% among 85,000;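 active = inhibition above 20%; inactive = inhibition below 20%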;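 also: preformed 24 hr biofilms exposed to compound for 48 hr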
Each line names hits and unclear results; the compound was inactive in the other large screens. This excerpt belongs to a sample that is enriched for hits.

COc1ccc(Cn2nnc3c(=O)[nH]c(C(=O)NCCc4ccc(F)cc4)nc32)cc1OC	none
C/C(=N\NC(=O)c1ccc(Cl)c(Cl)c1)c1ccc(Br)s1	PTEN del growth 3.6, HCT116 bCat-KO 6.1 (no result: H69AR inhibit, HUVEC prolif 384, Fibroblast inh, Calb biofilm kill)
COC(=O)c1ccc(/C(O)=C(\C#N)c2nc3ccccc3s2)cc1	H69AR inhibit 32
Cc1ccc(C)c(C(=O)COC(=O)c2ccccc2N2C(=O)C3C4CCC(C4)C3C2=O)c1 (stereo not given)	none (no result: H69AR inhibit, HUVEC prolif 384, Fibroblast inh, Calb biofilm kill)
CCc1nc(SCC(=O)Nc2cc(C)on2)c2c(C)c(C)sc2n1	none
CCCn1c2c(c(O)c(C(=O)Nc3nc(C)cs3)c1=O)CCCC2	none
COc1ccc(-n2c(Cc3cccn3C)nnc2SCC(=O)NC2CCCCC2)cc1	Calb biofilm kill 64
Cc1cc(C)n(-c2ccc3cccc(NS(C)(=O)=O)c3n2)n1	H69AR inhibit 21, HUVEC prolif 384 23, Fibroblast inh 26, HCT116 bCat-KO 3.6
CCOC(=O)c1c(C)oc2c(F)c(F)c(F)c(F)c2c1=O	HUVEC prolif 384 8.7 (no result: H69AR inhibit)
Cc1ccc(NC(=O)C2(c3cccs3)CCOCC2)cc1C	none (no result: H69AR inhibit, HUVEC prolif 384, Fibroblast inh, Calb biofilm kill)
Cc1cc(/C=N/n2cnnc2)c(C)n1-c1ccc(OCc2ccc(F)cc2)cc1	H69AR inhibit 18.6
CCn1c(SCC(=O)N2CCOCC2)nc2sc3c(c2c1=O)CCCC3	H69AR inhibit 38.9
CCOC(=O)C1=C(CSc2nc3c(cc2C#N)CN(C)CC3)OC(N)=C(C#N)C1c1ccc(Cl)cc1 (stereo not given)	H69AR inhibit 36
COc1cccc(C(=O)Nc2cccc(C(C)=O)c2)c1	none (no result: H69AR inhibit, HUVEC prolif 384, Fibroblast inh, Calb biofilm kill)
O=Cc1cn(CC(=O)N2CCOCC2)c2ccccc12	none
C=CCNc1nc(NCc2ccccc2)c(C#N)c2c1CN(C)CC2	H69AR inhibit 29, HUVEC prolif 384 11
O=C(Nc1ccc(Nc2ccccc2)cc1)c1ccco1	none
CC/C(=C\C(=O)c1cccnc1)Nc1ccc(C)c(C)c1	none
N#Cc1c(NCCN)nc(NCc2ccccc2)c2c1CCN(Cc1ccccc1)C2	HUVEC prolif 384 18 (no result: PTEN del growth, HCT116 bCat-KO)
COc1ccccc1N1CCN(C(=O)c2ccc(Cl)c(S(=O)(=O)NCc3ccco3)c2)CC1	H69AR inhibit 23
Cn1c(SCC(=O)c2ccc3c(c2)OCCO3)nnc1C1CC1	none
N#CC1=C(N)N2C(=C(C#N)C13CCCCC3)SC1CCCCC12O (stereo not given)	none (no result: H69AR inhibit, HUVEC prolif 384, Fibroblast inh, Calb biofilm kill)
Cc1cc(-c2ccccc2)nc2cc(C(=O)N(Cc3ccccc3)Cc3ccccc3)nn12	H69AR inhibit 40, HUVEC prolif 384 26
COc1cc(C(=O)N[C@H](C(=O)NC(C)C23CC4CC(CC(C4)C2)C3)C(C)C)cc(OC)c1OC (stereo not given in full)	Fibroblast inh 47.7
CC(=O)c1cccc(NC(=O)Nc2ccc3c(c2)N(C)C(=O)CS3)c1	H69AR inhibit 24
COc1ccc(/C=C/C(=O)c2ccc(C)c([N+](=O)[O-])c2)cc1O	PTEN del growth 1.4, HCT116 bCat-KO 1.2 (no result: H69AR inhibit, HUVEC prolif 384, Fibroblast inh, Calb biofilm kill)
CC(C)(C)OC(=O)N1CCN(c2ccc(CNC(=O)c3ccc(Cl)cc3)cc2)CC1	none (no result: H69AR inhibit, HUVEC prolif 384, Fibroblast inh, Calb biofilm kill)
CC1CC(Nc2ccccc2)c2ccccc2N1C(=O)c1cccnc1 (stereo not given)	none
CC1=C(C(=O)NCc2ccccn2)C2(CCC(C)CC2)OC1=O (stereo not given)	none
COCCCNC(=O)c1cccn2c(=O)c3cc4ccccc4cc3nc12	HCT116 bCat-KO 4.3
COc1ccc(Cl)cc1NC(=O)c1nc2nc(C)cc(C(F)F)n2n1	none
COc1cc2cc3c(N)c(C(=O)Nc4sc(C)c(C)c4C#N)sc3nc2cc1OC	none (no result: H69AR inhibit, HUVEC prolif 384, Fibroblast inh, Calb biofilm kill)
COCCCNC(=O)/C(C#N)=C/c1cccc(NC(=O)c2ccccc2Cl)c1	none (no result: H69AR inhibit, HUVEC prolif 384, Fibroblast inh, Calb biofilm kill)
Cc1ccc(NC(=S)N(CCN(C)C)Cc2cc3cc(C)cc(C)c3[nH]c2=O)cc1	none (no result: H69AR inhibit, HUVEC prolif 384, Fibroblast inh, Calb biofilm kill)
CC(C(=O)O)c1ccc(N2Cc3ccccc3C2=O)cc1 (stereo not given)	none (no result: H69AR inhibit, HUVEC prolif 384, Fibroblast inh, Calb biofilm kill)
Cn1c(Cl)cnc1C1CC(=O)c2cc(Cl)ccc2O1 (stereo not given)	H69AR inhibit 0.2, Fibroblast inh 16, PTEN del growth 1.8, HCT116 bCat-KO 2.8
CC(C(=O)Nc1sc2c(c1C(=O)NCc1ccco1)CCCC2)N1C(=O)c2ccccc2C1=O (stereo not given)	H69AR inhibit 23
CCCCNS(=O)(=O)c1ccc2nc(-c3cccs3)cc(C(=O)NCC(OC)OC)c2c1	none (no result: H69AR inhibit, HUVEC prolif 384, Fibroblast inh, Calb biofilm kill)
CCN(CC)c1ccc2c(Cl)cc(=O)oc2c1	none (no result: H69AR inhibit, HUVEC prolif 384, Fibroblast inh, Calb biofilm kill)
Cc1onc(-c2ccccc2)c1C(=O)Nc1ccccc1N1CCOCC1	H69AR inhibit 31
COc1cc(-c2nc3ccccc3s2)ccc1O	H69AR inhibit 40
O=C(CN1CCC(NC(=O)c2ccco2)CC1)Nc1cccc2ccccc12	none
